Source: ChEMBL document CHEMBL3393025, “Discovery of dual leucine zipper kinase (DLK, MAP3K12) inhibitors with activity in neurodegeneration models” (J Med Chem, 2015)
Active and inactive are the calls of the source. The rule behind the calls is not given here.

How the values were obtained:
[1] = Oral bioavailability in mouse at 5 mg/kg; type: ADME, organism-based; conditions: in vivo
How it was run: (§1)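 Single-compound PK. Intravenous dose 1 mg/kg given as a 60% PEG solution. Oral dose 5 mg/kg given as an aqueous suspension in 1% methylcellulose. Plasma clearance, steady-state volume of distribution, half-life and oral bioavailability were determined from these doses.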

[2] = molecular target: Proto-oncogene tyrosine-protein kinase Src (Homo sapiens) (UniProt P12931); experiment: Inhibition of Src (unknown origin) at 0.1 uM
Proto-oncogene tyrosine-protein kinase Src (Homo sapiens), sequence (P12931 2-536 limits assumed): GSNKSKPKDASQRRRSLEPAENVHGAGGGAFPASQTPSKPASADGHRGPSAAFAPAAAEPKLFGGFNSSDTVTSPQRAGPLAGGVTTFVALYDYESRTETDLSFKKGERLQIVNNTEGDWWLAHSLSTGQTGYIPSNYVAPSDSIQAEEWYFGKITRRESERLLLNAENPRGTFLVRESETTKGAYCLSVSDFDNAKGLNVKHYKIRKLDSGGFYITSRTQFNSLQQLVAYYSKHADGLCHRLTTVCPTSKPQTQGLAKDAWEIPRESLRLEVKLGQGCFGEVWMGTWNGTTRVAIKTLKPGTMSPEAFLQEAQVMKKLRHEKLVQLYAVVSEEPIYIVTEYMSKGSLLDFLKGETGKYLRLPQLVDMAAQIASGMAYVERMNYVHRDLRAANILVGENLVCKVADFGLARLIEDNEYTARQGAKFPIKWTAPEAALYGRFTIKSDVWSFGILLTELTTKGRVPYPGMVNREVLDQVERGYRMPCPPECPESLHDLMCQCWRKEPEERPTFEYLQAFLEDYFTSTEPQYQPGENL
How it was run: (§2)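 Kinase selectivity panel of 298 kinases, test compound at 0.1 μM, percent inhibition reported.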

[3] = Half life in cynomolgus monkey at 1 mg/kg, iv and 5 mg/kg, po; type: ADME, organism-based, Macaca fascicularis; conditions: in vivo; how it was run: as §1
[4] = Half life in dog at 1 mg/kg, iv and 5 mg/kg, po; type: ADME, organism-based, Canis lupus familiaris; conditions: in vivo; how it was run: as §1
[5] = Volume of distribution at steady state in rat at 1 mg/kg, iv and 5 mg/kg, po; type: ADME, organism-based; conditions: in vivo, read-out: Vdss; how it was run: as §1
[6] = Volume of distribution at steady state in dog at 1 mg/kg, iv and 5 mg/kg, po; type: ADME, organism-based, Canis lupus familiaris; conditions: in vivo, read-out: Vdss; how it was run: as §1
[7] = molecular target: Mitogen-activated protein kinase kinase kinase 9 (Homo sapiens, UniProt P80192); experiment: Inhibition of MLK1 (unknown origin)
Mitogen-activated protein kinase kinase kinase 9, sequence (P80192 whole entry): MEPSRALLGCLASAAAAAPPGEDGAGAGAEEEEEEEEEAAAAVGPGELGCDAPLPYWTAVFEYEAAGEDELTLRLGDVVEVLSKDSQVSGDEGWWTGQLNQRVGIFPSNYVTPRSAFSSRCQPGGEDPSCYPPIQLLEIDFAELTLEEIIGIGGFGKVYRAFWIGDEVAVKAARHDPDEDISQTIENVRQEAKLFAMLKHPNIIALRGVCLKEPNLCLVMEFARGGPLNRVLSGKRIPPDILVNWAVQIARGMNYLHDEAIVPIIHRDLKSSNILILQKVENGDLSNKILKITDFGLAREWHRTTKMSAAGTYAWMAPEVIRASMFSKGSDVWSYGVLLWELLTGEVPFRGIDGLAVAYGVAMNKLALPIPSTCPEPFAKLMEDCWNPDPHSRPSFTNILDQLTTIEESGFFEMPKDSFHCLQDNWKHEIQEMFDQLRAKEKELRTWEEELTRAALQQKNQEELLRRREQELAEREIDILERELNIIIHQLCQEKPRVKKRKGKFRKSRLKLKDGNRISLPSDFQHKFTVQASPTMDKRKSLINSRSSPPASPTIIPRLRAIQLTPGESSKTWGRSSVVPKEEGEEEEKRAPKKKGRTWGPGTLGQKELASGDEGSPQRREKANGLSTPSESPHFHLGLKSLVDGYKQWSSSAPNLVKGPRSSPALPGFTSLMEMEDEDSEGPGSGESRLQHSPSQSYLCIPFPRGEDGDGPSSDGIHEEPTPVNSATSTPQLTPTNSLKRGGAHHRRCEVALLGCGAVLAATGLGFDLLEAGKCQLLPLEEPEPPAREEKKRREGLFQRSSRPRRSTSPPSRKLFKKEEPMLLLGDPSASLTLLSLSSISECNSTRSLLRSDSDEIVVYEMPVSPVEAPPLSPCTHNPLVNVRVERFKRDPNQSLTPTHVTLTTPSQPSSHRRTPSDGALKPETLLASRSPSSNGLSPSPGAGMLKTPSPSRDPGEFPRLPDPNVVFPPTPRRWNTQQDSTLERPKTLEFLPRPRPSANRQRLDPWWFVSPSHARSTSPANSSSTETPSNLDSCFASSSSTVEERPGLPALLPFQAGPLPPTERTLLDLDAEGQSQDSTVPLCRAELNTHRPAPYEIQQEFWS

[8] = molecular target: Mitogen-activated protein kinase kinase kinase 11 (Homo sapiens, UniProt Q16584); experiment: Inhibition of MLK3 (unknown origin)
Mitogen-activated protein kinase kinase kinase 11, sequence (Q16584 whole entry): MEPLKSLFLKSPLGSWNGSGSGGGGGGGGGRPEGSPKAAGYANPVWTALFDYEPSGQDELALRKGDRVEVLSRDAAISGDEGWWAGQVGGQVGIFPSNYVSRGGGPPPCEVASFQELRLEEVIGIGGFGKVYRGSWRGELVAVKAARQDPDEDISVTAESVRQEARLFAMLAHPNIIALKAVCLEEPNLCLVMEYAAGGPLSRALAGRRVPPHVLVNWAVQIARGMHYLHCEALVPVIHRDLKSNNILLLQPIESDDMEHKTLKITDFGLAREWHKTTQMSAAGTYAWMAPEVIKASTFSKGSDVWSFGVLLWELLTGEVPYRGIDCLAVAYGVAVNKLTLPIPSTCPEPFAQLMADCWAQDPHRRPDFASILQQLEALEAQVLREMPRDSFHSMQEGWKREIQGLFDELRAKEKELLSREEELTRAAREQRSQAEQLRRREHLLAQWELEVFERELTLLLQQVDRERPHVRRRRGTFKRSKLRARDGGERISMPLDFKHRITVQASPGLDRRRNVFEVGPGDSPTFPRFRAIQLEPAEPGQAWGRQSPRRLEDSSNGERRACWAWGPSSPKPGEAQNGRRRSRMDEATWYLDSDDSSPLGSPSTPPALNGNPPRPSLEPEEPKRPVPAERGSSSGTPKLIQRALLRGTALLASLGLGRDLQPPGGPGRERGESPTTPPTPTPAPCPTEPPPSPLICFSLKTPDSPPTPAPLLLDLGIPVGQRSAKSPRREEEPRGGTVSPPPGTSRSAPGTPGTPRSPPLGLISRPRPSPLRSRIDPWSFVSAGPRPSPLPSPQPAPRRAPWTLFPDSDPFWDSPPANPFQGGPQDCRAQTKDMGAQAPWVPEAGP

[9] = Plasma clearance in rat at 1 mg/kg, iv and 5 mg/kg, po; type: ADME, organism-based; how it was run: as §1
Mus musculus [10] = experiment: Neuroprotective activity against C57Bl/6 mouse Parkinson's disease model assessed as reduction of MPTP-induced increase in phosphorylated c-Jun level in substantia nigra at 37.5 to 75 mg/kg, po administered 30 mins prior to MPTP challenge followed by 2nd dosing after 12 and 24 hrs measured 1 hr post last dose by ELISA relative to vehicle-treated control; type: functional, organism-based
[11] = Oral bioavailability in dog at 5 mg/kg; type: ADME, organism-based, Canis lupus familiaris; conditions: in vivo; how it was run: as §1
[12] = molecular target: T1, Ephrin type-A receptor 1 (Homo sapiens) (UniProt P21709); experiment: Inhibition of EphA1 (unknown origin) at 0.1 uM; how it was run: as §2
T1 sequence (whole entry): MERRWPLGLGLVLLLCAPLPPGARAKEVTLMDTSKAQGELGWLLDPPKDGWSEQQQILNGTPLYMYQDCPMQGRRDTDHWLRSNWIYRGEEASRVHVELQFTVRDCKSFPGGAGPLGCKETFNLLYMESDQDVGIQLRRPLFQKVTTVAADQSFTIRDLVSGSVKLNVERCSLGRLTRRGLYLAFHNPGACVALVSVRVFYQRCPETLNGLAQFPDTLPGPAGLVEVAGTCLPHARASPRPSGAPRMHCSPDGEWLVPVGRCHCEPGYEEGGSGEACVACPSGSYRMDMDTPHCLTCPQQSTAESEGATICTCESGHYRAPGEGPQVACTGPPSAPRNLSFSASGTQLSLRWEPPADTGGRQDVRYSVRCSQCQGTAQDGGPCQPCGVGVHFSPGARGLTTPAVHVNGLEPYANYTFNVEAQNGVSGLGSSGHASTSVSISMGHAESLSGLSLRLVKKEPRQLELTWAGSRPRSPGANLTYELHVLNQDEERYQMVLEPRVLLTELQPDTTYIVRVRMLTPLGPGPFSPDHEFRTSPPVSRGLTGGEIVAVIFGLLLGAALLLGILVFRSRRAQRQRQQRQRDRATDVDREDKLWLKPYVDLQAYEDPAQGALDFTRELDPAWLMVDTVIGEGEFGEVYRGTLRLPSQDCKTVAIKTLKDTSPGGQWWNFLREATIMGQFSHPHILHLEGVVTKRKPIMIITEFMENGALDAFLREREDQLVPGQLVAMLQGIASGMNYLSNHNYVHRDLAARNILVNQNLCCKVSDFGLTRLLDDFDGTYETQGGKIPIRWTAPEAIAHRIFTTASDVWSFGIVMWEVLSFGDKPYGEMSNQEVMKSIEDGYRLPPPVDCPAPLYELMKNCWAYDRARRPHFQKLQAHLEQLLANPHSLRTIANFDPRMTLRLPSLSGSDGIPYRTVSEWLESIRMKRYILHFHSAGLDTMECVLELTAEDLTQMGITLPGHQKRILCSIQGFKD

[13] = molecular target: Mitogen-activated protein kinase 10 (Homo sapiens, UniProt P53779); experiment: Inhibition of JNK3 (unknown origin)
Mitogen-activated protein kinase 10, sequence (P53779 whole entry): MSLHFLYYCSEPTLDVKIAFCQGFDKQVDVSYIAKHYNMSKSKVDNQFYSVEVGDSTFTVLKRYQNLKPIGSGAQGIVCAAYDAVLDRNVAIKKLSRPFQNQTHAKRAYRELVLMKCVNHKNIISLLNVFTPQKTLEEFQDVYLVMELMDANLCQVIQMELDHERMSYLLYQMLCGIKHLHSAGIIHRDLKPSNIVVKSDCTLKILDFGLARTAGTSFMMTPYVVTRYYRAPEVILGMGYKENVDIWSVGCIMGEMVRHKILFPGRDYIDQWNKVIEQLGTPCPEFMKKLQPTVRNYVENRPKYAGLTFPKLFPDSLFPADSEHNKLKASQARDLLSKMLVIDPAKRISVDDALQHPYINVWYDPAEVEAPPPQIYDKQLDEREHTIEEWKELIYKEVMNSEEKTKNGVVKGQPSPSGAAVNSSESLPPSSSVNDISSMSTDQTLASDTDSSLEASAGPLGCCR

[14] = Oral bioavailability in cynomolgus monkey at 5 mg/kg; type: ADME, organism-based, Macaca fascicularis; conditions: in vivo; how it was run: as §1
DRG neuron = experiment: (§3) Neuroprotective activity in E14.5 rat embryo DRG neurons; type: functional
How it was run: (§4)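 DRG neurons freshly dissected from E14.5 rat embryos, plated at 1200−2000 cells/well on an astrocyte monolayer in DMEM/F12 with N3 supplement, 0.18% glucose and 25 ng/mL NGF. 200 μM uridine and 100 μM 5-fluorodeoxyuridine added next day. Cultured 4 days before axon degeneration assay. IC50 reported.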

[15] = as §3; type: functional; conditions: drg neuron; how it was run: as §4
[16] = molecular target: Serine/threonine-protein kinase 16 (Homo sapiens) (UniProt O75716); experiment: Inhibition of STK16 (unknown origin) at 0.1 uM; how it was run: as §2
Serine/threonine-protein kinase 16 (Homo sapiens), sequence (O75716 whole entry): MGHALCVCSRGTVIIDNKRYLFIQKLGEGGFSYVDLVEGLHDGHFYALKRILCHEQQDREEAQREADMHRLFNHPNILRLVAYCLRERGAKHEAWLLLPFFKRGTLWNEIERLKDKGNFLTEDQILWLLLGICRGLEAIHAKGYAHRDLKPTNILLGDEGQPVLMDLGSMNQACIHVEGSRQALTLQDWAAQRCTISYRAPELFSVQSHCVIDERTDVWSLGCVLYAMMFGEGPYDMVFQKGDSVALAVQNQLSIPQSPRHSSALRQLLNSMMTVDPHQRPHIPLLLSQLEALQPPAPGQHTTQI

[17] = molecular target: Proto-oncogene tyrosine-protein kinase Src (Homo sapiens) (UniProt P12931); experiment: Inhibition of Src_N1 (unknown origin) at 0.1 uM; how it was run: as §2
[18] = molecular target: Mitogen-activated protein kinase 9 (Homo sapiens, UniProt P45984); experiment: Inhibition of JNK2 (unknown origin)
Mitogen-activated protein kinase 9, sequence (P45984 whole entry): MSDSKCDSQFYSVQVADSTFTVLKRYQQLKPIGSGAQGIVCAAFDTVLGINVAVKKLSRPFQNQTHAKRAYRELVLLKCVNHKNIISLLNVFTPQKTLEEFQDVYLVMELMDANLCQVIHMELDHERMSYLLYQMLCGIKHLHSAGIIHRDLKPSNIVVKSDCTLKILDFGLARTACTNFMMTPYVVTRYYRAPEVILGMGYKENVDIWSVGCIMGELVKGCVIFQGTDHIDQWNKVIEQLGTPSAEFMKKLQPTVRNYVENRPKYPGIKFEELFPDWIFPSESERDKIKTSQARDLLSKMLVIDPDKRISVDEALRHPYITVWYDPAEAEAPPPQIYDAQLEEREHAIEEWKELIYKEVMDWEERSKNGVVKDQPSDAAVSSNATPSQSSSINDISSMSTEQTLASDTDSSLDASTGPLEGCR

[19] = Plasma clearance in mouse at 1 mg/kg, iv and 5 mg/kg, po; type: ADME, organism-based; how it was run: as §1
Mus musculus [20] = experiment: Neuroprotective activity against po dosed C57Bl/6 mouse optic nerve crush model assessed as reduction of phosphorylated c-Jun level in retina administered 30 mins prior to nerve crush injury measured after 6 hrs by MSD ELISA; type: functional, organism-based
How it was run: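 C57Bl/6 mice dosed orally at two dose levels (MCT suspension) or vehicle, 30 min before optic nerve crush. Retinal p-c-Jun measured 6 h post-injury by MSD ELISA, expressed relative to uncrushed vehicle controls. N = 5 vehicle, 6 per treated group. Mean ± SEM.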

[21] = Half life in rat at 1 mg/kg, iv and 5 mg/kg, po; type: ADME, organism-based; conditions: in vivo; how it was run: as §1
MDR1 = experiment: Apparent permeability from apical to basolateral side in MDCK cells expressing human MDR1 at 5 uM after 60 to 180 mins by LC-MS/MS analysis; type: ADME, cell-based, Canis lupus familiaris; conditions: dog
[22] = molecular target: T2, Dual specificity mitogen-activated protein kinase kinase 7 (Homo sapiens, UniProt O14733); experiment: Inhibition of MKK7 (unknown origin)
T2 sequence (O14733 whole entry): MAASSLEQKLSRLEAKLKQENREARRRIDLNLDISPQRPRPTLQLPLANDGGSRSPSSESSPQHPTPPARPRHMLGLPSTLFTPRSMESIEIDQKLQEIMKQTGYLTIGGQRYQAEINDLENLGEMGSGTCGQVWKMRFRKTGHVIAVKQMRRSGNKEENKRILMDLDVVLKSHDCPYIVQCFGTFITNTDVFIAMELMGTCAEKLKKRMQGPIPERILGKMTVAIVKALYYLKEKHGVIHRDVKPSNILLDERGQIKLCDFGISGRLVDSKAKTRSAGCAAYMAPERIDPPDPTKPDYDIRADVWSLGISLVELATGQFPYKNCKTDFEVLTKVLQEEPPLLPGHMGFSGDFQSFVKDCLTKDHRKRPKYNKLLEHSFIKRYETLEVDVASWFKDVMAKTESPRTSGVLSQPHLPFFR

- bioavailability [1]: 45%
- inhibition [2]: > 80%
- half-life [3]: 2.4 h
- half-life [4]: 4 h
- Vd [5]: 3.7 L/kg
- Vd [6]: 6.5 L/kg
- IC50 [7]: 67.8 nM
- IC50 [8]: 602 nM
- clearance [9]: 30 mL/min/kg
- bioavailability [11]: 32%
- inhibition [12]: > 80%
- IC50 [13]: 364 nM
- bioavailability [14]: 19%
- inhibition [16]: > 80%
- inhibition [17]: > 80%
- IC50 [18]: 514 nM
- clearance [19]: 56 mL/min/kg
- half-life [21]: 1.8 h
- Papp A→B at 5 µM (MDR1): 6 ×10⁻⁶ cm/s
- IC50 [22]: > 5000 nM
SMILES: N#Cc1ccnc(Nc2cc(C3CCN(C4COC4)CC3)cc(N3CCC(F)(F)C3)n2)c1
- Activity (Mus musculus [10]): Active
- Activity (DRG neuron): Dose-dependent effect
- IC50 [15]: 107 nM
- Activity (Mus musculus [20]): Dose-dependent effect
